Where two headings read alike, the source gives them in different places. Marks after values point to notes of the source that are not given here.
Key:
[1] = Safety and tolerability: treatment-emergent adverse events; assay type: in vivo, human (healthy Chinese adults)
Method in brief: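 Oral tablets were given fasted to three cohorts: 1 mg single (n=8), 4 mg single then 7-day once-daily (n=10), and 10 mg single (n=8). Safety covered TEAEs, hematology, blood chemistry, urinalysis, vital signs, weight, 12-lead ECG and physical examination. AEs were coded with MedDRA v25.0. The safety set was subjects with ≥ 1 dose and ≥ 1 postdose assessment, reported as n (%).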

[2] = Multiple once-daily oral dose pharmacokinetics of dotinurad in plasma; assay type: in vivo, human (healthy Chinese adults)
Method in brief: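 In the 4-mg cohort (n=10, screening serum urate ≥ 5.5 mg/dL), a single Day 1 dose was followed by a 3-day washout. The test compound was then given orally once daily on Days 4–10, each morning after a 10-h fast. Plasma sampled 0–72 h after the Day 10 dose was assayed by LC-MS/MS (LOQ 1 ng/mL). Parameters are noncompartmental, with accumulation relative to Day 1. Mean ± SD; tss,max median (min–max).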

serum urate = details: Chinese patients with gout, cited from earlier work
[3] = Single oral dose pharmacokinetics of dotinurad in plasma, phase 1 study; assay type: in vivo, human (healthy Chinese adults); details: for Vd/F / half-life / AUC(0-inf) / Cmax / Tmax: human, plasma
Method in brief: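 Healthy nonsmoking Chinese adults (18–45 y, weight ≥ 50 kg) took a single oral tablet dose (1 mg n=8, 4 mg n=10, 10 mg n=8) on Day 1 after a 10-h fast. Plasma was sampled 0–48 h, separated at 2000 g for 10 min at 4 °C, and stored at −80 °C. Samples had solid-phase pretreatment, then LC-MS/MS (LOQ 1 ng/mL). Noncompartmental parameters are mean ± SD, tmax median (min–max).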

[4] = Cohort A, 1 mg single dose, N = 8
[5] = Cohort A, 1 mg single dose, N = 8, determined as drug-related TEAE
[6] = Cohort B, 4 mg single and multiple doses, N = 10
[7] = Cohort C, 10 mg single dose, N = 8
[8] = 4 mg once daily for 7 days, Day 10, N = 10, mean ± SD
[9] = 4 mg once daily for 7 days, Day 10 vs Day 1, N = 10, mean ± SD

## O=C(c1cc(Cl)c(O)c(Cl)c1)N1CS(=O)(=O)c2ccccc21 [Dotinurad]
[1]; 1, 4 and 10 mg cohorts
  dose dependence of TEAEs: No dose-dependent TEAEs were observed
[1]; [4]
  Number of subjects with at least one TEAE, any severity: 2 (25.0) n (%)
  Number of subjects with at least one TEAE, mild: 2 (25.0) n (%)
  Number of subjects with at least one TEAE, moderate: 0 n (%)
  Number of subjects with at least one TEAE, severe: 0 n (%)
  TEAE: Blood bilirubin increased (mild): 0 n (%)
  TEAE: Body temperature increased (mild): 0 n (%)
[1]; [5]
  TEAE: Alanine aminotransferase increased (mild): 1 (12.5)^a n (%)
  TEAE: Blood triglycerides increased (mild): 1 (12.5)^a n (%)
[1]; [6]
  Number of subjects with at least one TEAE, any severity: 2 (20.0) n (%)
  Number of subjects with at least one TEAE, mild: 2 (20.0) n (%)
  Number of subjects with at least one TEAE, moderate: 0 n (%)
  Number of subjects with at least one TEAE, severe: 0 n (%)
  TEAE: Alanine aminotransferase increased (mild): 0 n (%)
  TEAE: Blood bilirubin increased (mild): 1 (10.0) n (%)
  TEAE: Blood triglycerides increased (mild): 0 n (%)
  TEAE: Body temperature increased (mild): 1 (10.0) n (%)
[1]; [7]
  Number of subjects with at least one TEAE, any severity: 0 n (%)
  Number of subjects with at least one TEAE, mild: 0 n (%)
  Number of subjects with at least one TEAE, moderate: 0 n (%)
  Number of subjects with at least one TEAE, severe: 0 n (%)
  TEAE: Alanine aminotransferase increased (mild): 0 n (%)
  TEAE: Blood bilirubin increased (mild): 0 n (%)
  TEAE: Blood triglycerides increased (mild): 0 n (%)
  TEAE: Body temperature increased (mild): 0 n (%)
[1]; Total, all cohorts, N = 26
  Number of subjects with at least one TEAE, any severity: 4 (15.4) n (%)
  Number of subjects with at least one TEAE, mild: 4 (15.4) n (%)
  Number of subjects with at least one TEAE, moderate: 0 n (%)
  Number of subjects with at least one TEAE, severe: 0 n (%)
  TEAE: Alanine aminotransferase increased (mild): 1 (3.8) n (%)
  TEAE: Blood bilirubin increased (mild): 1 (3.8) n (%)
  TEAE: Blood triglycerides increased (mild): 1 (3.8) n (%)
  TEAE: Body temperature increased (mild): 1 (3.8) n (%)
[1]; all cohorts
  severity and outcome of TEAEs: All the TEAEs were mild and resolved without any treatment
[1]; all cohorts, 1–10 mg
  fatal TEAE, serious TEAE, or TEAE leading to discontinuation of study drug: No fatal TEAE, serious TEAE, or TEAE leading to discontinuation of study drug was reported
[1]; all cohorts, 4 of 26 subjects
  subjects who experienced at least 1 TEAE: 15.4%
[1]; single and multiple doses of 4 mg (Cohort B), 2/10 subjects
  subjects who experienced at least 1 TEAE: 20.0%
[1]; single dose 1 mg (Cohort A), 2/8 subjects
  subjects who experienced at least 1 TEAE: 25.0%
[2]; [8]
  CLss/F: 0.923 ± 0.183 L/h
  Css,av: 186 ± 31.8 ng/mL
  Css,max: 397 ± 69.4 ng/mL
  Css,min: 65.4 ± 22.1 ng/mL
[2]; 4 mg once daily for 7 days, Day 10, N = 10, median (min–max)
  tss,max: 3.00 (2.00–6.00) h
[2]; [9]
  Rac(AUC0–24h) accumulation ratio: 1.13 ± 0.121
  Rac(Cmax) accumulation ratio: 1.09 ± 0.185
[2]; human, plasma, oral, 4 mg
  AUC: 4470 ± 762 ng·h/mL
  Vd/F: 13.2 ± 1.64 L
  half-life: 10.1 ± 1.72 h
[2]; within 72 h after Day 10 dose, 4 mg once daily for 7 days
  mean plasma concentration relative to the corresponding maximum concentration: below 1%
Serum urate; 2 mg, Week 12
  reduction of serum urate: 37.9%
Serum urate; 4 mg, Week 24
  reduction of serum urate: 45.9%
[3]; across single oral doses of 1, 4 and 10 mg
  time at which mean plasma concentration reached maximum: 3.00 to 3.50 h
[3]; across the single-dose range of 1–10 mg
  CL/F: 0.757 to 0.834 L/h
[3]; oral
  Vd/F: 11.1 to 11.7 L
  half-life: ~10 h
[3]; po, 1 mg
  AUC(0-inf): 1360 ± 288 ng·h/mL
  Cmax: 104 ± 18.5 ng/mL
  Tmax: 3.5 h
  Vd/F: 11.1 ± 2.06 L
  half-life: 10.1 ± 1.26 h
[3]; po, 4 mg
  AUC(0-inf): 4890 ± 683 ng·h/mL
  Cmax: 365 ± 35.2 ng/mL
  Tmax: 3 h
  Vd/F: 11.7 ± 1.12 L
[3]; po, 10 mg
  AUC(0-inf): 13600 ± 2480 ng·h/mL
  Cmax: 964 ± 101 ng/mL
  Tmax: 3 h
  Vd/F: 11.6 ± 1.1 L
  half-life: 10.9 ± 1.53 h
[3]; single oral dose 1 mg, fasted, Cohort A, N = 8, mean ± SD
  CL/F: 0.764 ± 0.147 L/h
[3]; single oral dose 4 mg, fasted, Cohort B Day 1, N = 10, mean ± SD
  CL/F: 0.834 ± 0.130 L/h
[3]; single oral dose 10 mg, fasted, Cohort C, N = 8, mean ± SD
  CL/F: 0.757 ± 0.134 L/h
[3]; within 48 h after single oral doses of 1 to 10 mg
  mean plasma concentration relative to the corresponding maximum concentration: below 10%
